“And” between values parts separate entries of the source, which are not always exact repeats. Equal entries are not always repeated.
Test system: Fibroblast
Test: Multiplex assay against human fibroblast
Assay type: toxicity, cell-based
In short: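 With compound added, live cells were imaged on a CQ1 microscope at 37°C and 5% CO2; staining with Hoechst33342, BioTracker Green Microtubule Cytoskeleton Dye, MitoTracker Red and Annexin V Alexa Fluor 680 had been done at seeding. The CellPathfinder machine-learning gating scheme split cells into Hoechst high-intensity objects or normal cells, normal cells into healthy, pyknosed or fragmented nuclei, and pyknosed cells into mitotic or apoptotic. The tubulin, mitochondrial-mass and membrane-permeability phenotypes are per cents of healthy-nucleus cells.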

[1] = 12 h, 1 µM, compound concentration 1 uM, replicate 1
[2] = 12 h, 1 µM, compound concentration 1 uM, replicate 2
[3] = 12 h, 10 µM, compound concentration 10 uM, replicate 1
[4] = 12 h, 10 µM, compound concentration 10 uM, replicate 2
[5] = 24 h, 1 µM, compound concentration 1 uM, replicate 1
[6] = 24 h, 1 µM, compound concentration 1 uM, replicate 2
[7] = 24 h, 10 µM, compound concentration 10 uM, replicate 1
[8] = 24 h, 10 µM, compound concentration 10 uM, replicate 2
[9] = 48 h, 1 µM, compound concentration 1 uM, replicate 1
[10] = 48 h, 1 µM, compound concentration 1 uM, replicate 2
[11] = 48 h, 10 µM, compound concentration 10 uM, replicate 1
[12] = 48 h, 10 µM, compound concentration 10 uM, replicate 2

SMILES: O=C(NCCCC1CCCCC1)c1ccc(CNC(=O)c2cnn(-c3ccccc3)c2C(F)(F)F)cc1 [SR-321]
- Population Apoptotic (%) [1]: 68% [middle of 4 runs]
- Population Fragmented Nuclei (%) [1]: 20% and 21% and 28%
- Population Healthy Nuclei (%) [1]: 35% and 39% and 42%
- Population Hoechst High Intensity Objects (%) [1]: 12% and 11% and 10%
- Population Mitochondria Different-Phenotype (%) [1]: 13% [middle of 4 runs]
- Population Mitotic Cells (%) [1]: 36% [middle of 4 runs]
- Population Normal (%) [1]: 87% and 88% and 89%
- Population Pyknosed Nuclei (%) [1]: 39% [middle of 4 runs]
- Total Cell Count [1]: 176 [middle of 4 runs]
- Population Membrane Permeable-Phenotype (%) [2]: 14% and 0% and 22%
- Population Normal (%) [2]: 91% and 78% and 92% and 56%
- Population Pyknosed Nuclei (%) [2]: 5% and 6% and 4%
- Total Cell Count [2]: 72 [middle of 4 runs]
- Population Apoptotic (%) [3]: 50% and 60% and 77%
- Population Fragmented Nuclei (%) [3]: 23% [middle of 4 runs]
- Population Healthy Nuclei (%) [3]: 36% and 34% and 55%
- Population Hoechst High Intensity Objects (%) [3]: 10% and 9% and 6%
- Population Mitotic Cells (%) [3]: 49% [middle of 4 runs]
- Population Normal (%) [3]: 89% and 90% and 93%
- Population Pyknosed Nuclei (%) [3]: 46% and 38% and 43%
- Total Cell Count [3]: 161 [middle of 4 runs]
- Population Healthy Nuclei (%) [4]: 71% and 66% and 69%
- Population Membrane Permeable-Phenotype (%) [4]: 5% and 2% and 0%
- Population Mitotic Cells (%) [4]: 80% and 81% and 44%
- Population Normal (%) [4]: 73% and 94% and 91% and 70%
- Total Cell Count [4]: 103 [middle of 4 runs]
- Population Apoptotic (%) [5]: 31% and 58% and 66%
- Population Fragmented Nuclei (%) [5]: 20% [middle of 4 runs]
- Population Healthy Nuclei (%) [5]: 48% [middle of 4 runs]
- Population Hoechst High Intensity Objects (%) [5]: 13% [middle of 4 runs]
- Population Mitochondria Different-Phenotype (%) [5]: 6% [middle of 4 runs]
- Population Mitotic Cells (%) [5]: 68% and 41% and 33%
- Population Normal (%) [5]: 86% and 90% and 82% and 87%
- Population Pyknosed Nuclei (%) [5]: 33% [middle of 4 runs]
- Total Cell Count [5]: 174 [middle of 4 runs]
- Population Membrane Permeable-Phenotype (%) [6]: 4% [middle of 4 runs]
- Population Mitochondria Different-Phenotype (%) [6]: 19% and 12% and 7%
- Population Mitotic Cells (%) [6]: 100% and 40% and 60%
- Population Normal (%) [6]: 85% and 95% and 89% and 56%
- Total Cell Count [6]: 79 [middle of 4 runs]
- Population Apoptotic (%) [7]: 50% and 57% and 51% and 64%
- Population Fragmented Nuclei (%) [7]: 16% and 31% and 23%
- Population Healthy Nuclei (%) [7]: 42% [middle of 4 runs]
- Population Hoechst High Intensity Objects (%) [7]: 12% [middle of 4 runs]
- Population Mitotic Cells (%) [7]: 49% and 42% and 48% and 35%
- Population Normal (%) [7]: 85% and 90% and 89% and 87%
- Population Pyknosed Nuclei (%) [7]: 46% and 36% and 34%
- Total Cell Count [7]: 148 [middle of 4 runs]
- Population Apoptotic (%) [8]: 33% and 44%
- Population Fragmented Nuclei (%) [8]: 20% and 42%
- Population Healthy Nuclei (%) [8]: 67% and 65% and 40%
- Population Membrane Permeable-Phenotype (%) [8]: 4% [middle of 4 runs]
- Population Mitotic Cells (%) [8]: 50% and 66% and 55%
- Population Normal (%) [8]: 93% and 81% and 92% and 63%
- Population Pyknosed Nuclei (%) [8]: 15% [middle of 4 runs]
- Total Cell Count [8]: 103 [middle of 4 runs]
- Population Apoptotic (%) [9]: 75% and 54% and 59%
- Population Fragmented Nuclei (%) [9]: 29% and 25% and 21%
- Population Healthy Nuclei (%) [9]: 44% and 51% and 53%
- Population Hoechst High Intensity Objects (%) [9]: 16% and 14% and 15%
- Population Membrane Permeable-Phenotype (%) [9]: 36% and 26% and 20%
- Population Mitochondria Different-Phenotype (%) [9]: 2% and 6%
- Population Mitotic Cells (%) [9]: 24% and 45% and 40%
- Population Normal (%) [9]: 83% and 85% and 84%
- Population Pyknosed Nuclei (%) [9]: 26% and 22% and 24%
- Population Tubulin-Different-Phenotype (%) [9]: 38% and 34% and 20%
- Total Cell Count [9]: 132 and 170 and 130
- Population Fragmented Nuclei (%) [10]: 14% and 19% and 13%
- Population Healthy Nuclei (%) [10]: 85% and 80%
- Population Hoechst High Intensity Objects (%) [10]: 13% and 9%
- Population Membrane Permeable-Phenotype (%) [10]: 16% and 10%
- Population Mitochondria Different-Phenotype (%) [10]: 1% and 0%
- Population Mitotic Cells (%) [10]: 0%
- Population Normal (%) [10]: 86% and 90%
- Population Pyknosed Nuclei (%) [10]: 1% and 0%
- Population Tubulin-Different-Phenotype (%) [10]: 28% and 17% and 14%
- Total Cell Count [10]: 116 and 92 and 152
- Population Apoptotic (%) [11]: 63% and 65% and 75%
- Population Fragmented Nuclei (%) [11]: 27% and 40% and 39%
- Population Healthy Nuclei (%) [11]: 39% and 42%
- Population Hoechst High Intensity Objects (%) [11]: 15% and 13% and 9%
- Population Membrane Permeable-Phenotype (%) [11]: 15% and 23% and 22%
- Population Mitochondria Different-Phenotype (%) [11]: 10% and 23% and 14%
- Population Mitotic Cells (%) [11]: 36% and 35% and 24%
- Population Normal (%) [11]: 84% and 86% and 90%
- Population Pyknosed Nuclei (%) [11]: 33% and 16% and 21%
- Population Tubulin-Different-Phenotype (%) [11]: 46% and 52% and 68%
- Total Cell Count [11]: 117 and 138 and 152
- Population Apoptotic (%) [12]: 50% and 100%
- Population Fragmented Nuclei (%) [12]: 21%
- Population Healthy Nuclei (%) [12]: 68% and 76% and 75%
- Population Hoechst High Intensity Objects (%) [12]: 8% and 14%
- Population Mitochondria Different-Phenotype (%) [12]: 7% and 5% and 11%
- Population Normal (%) [12]: 91% and 85%
- Population Tubulin-Different-Phenotype (%) [12]: 67% and 60% and 42%
- Total Cell Count [12]: 108 and 85 and 70

SMILES: Cc1nc(-c2cn3c(n2)-c2ccc(-c4cnn(C(C)(C)C(N)=O)c4)cc2OCC3)n(C(C)C)n1 [TASELISIB]
- Population Apoptotic (%) [1]: 85%
- Population Fragmented Nuclei (%) [1]: 29%
- Population Healthy Nuclei (%) [1]: 53%
- Population Hoechst High Intensity Objects (%) [1]: 12%
- Population Membrane Permeable-Phenotype (%) [1]: 7%
- Population Mitochondria Different-Phenotype (%) [1]: 6%
- Population Mitotic Cells (%) [1]: 14%
- Population Normal (%) [1]: 87%
- Population Pyknosed Nuclei (%) [1]: 17%
- Population Tubulin-Different-Phenotype (%) [1]: 16%
- Total Cell Count [1]: 221
- Population Apoptotic (%) [2]: 100%
- Population Fragmented Nuclei (%) [2]: 61%
- Population Healthy Nuclei (%) [2]: 33%
- Population Hoechst High Intensity Objects (%) [2]: 30%
- Population Membrane Permeable-Phenotype (%) [2]: 15%
- Population Mitochondria Different-Phenotype (%) [2]: 10%
- Population Mitotic Cells (%) [2]: 0%
- Population Normal (%) [2]: 69%
- Population Pyknosed Nuclei (%) [2]: 5%
- Population Tubulin-Different-Phenotype (%) [2]: 60%
- Total Cell Count [2]: 86
- Population Apoptotic (%) [3]: 71%
- Population Fragmented Nuclei (%) [3]: 25%
- Population Healthy Nuclei (%) [3]: 65%
- Population Hoechst High Intensity Objects (%) [3]: 11%
- Population Membrane Permeable-Phenotype (%) [3]: 7%
- Population Mitochondria Different-Phenotype (%) [3]: 2%
- Population Mitotic Cells (%) [3]: 28%
- Population Normal (%) [3]: 88%
- Total Cell Count [3]: 188
- Population Apoptotic (%) [4]: 33%
- Population Fragmented Nuclei (%) [4]: 47%
- Population Healthy Nuclei (%) [4]: 43%
- Population Hoechst High Intensity Objects (%) [4]: 30%
- Population Membrane Permeable-Phenotype (%) [4]: 13%
- Population Mitochondria Different-Phenotype (%) [4]: 13%
- Population Mitotic Cells (%) [4]: 66%
- Population Normal (%) [4]: 69%
- Population Pyknosed Nuclei (%) [4]: 8%
- Population Tubulin-Different-Phenotype (%) [4]: 0%
- Total Cell Count [4]: 99
- Population Apoptotic (%) [5]: 78%
- Population Fragmented Nuclei (%) [5]: 32%
- Population Healthy Nuclei (%) [5]: 51%
- Population Hoechst High Intensity Objects (%) [5]: 14%
- Population Membrane Permeable-Phenotype (%) [5]: 5%
- Population Mitochondria Different-Phenotype (%) [5]: 7%
- Population Mitotic Cells (%) [5]: 21%
- Population Normal (%) [5]: 85%
- Population Pyknosed Nuclei (%) [5]: 16%
- Population Tubulin-Different-Phenotype (%) [5]: 18%
- Total Cell Count [5]: 238
- Population Apoptotic (%) [6]: 60%
- Population Fragmented Nuclei (%) [6]: 62%
- Population Healthy Nuclei (%) [6]: 30%
- Population Hoechst High Intensity Objects (%) [6]: 27%
- Population Membrane Permeable-Phenotype (%) [6]: 14%
- Population Mitochondria Different-Phenotype (%) [6]: 0%
- Population Mitotic Cells (%) [6]: 40%
- Population Normal (%) [6]: 72%
- Population Pyknosed Nuclei (%) [6]: 7%
- Population Tubulin-Different-Phenotype (%) [6]: 47%
- Total Cell Count [6]: 97
- Population Apoptotic (%) [7]: 73%
- Population Fragmented Nuclei (%) [7]: 23%
- Population Healthy Nuclei (%) [7]: 67%
- Population Hoechst High Intensity Objects (%) [7]: 13%
- Population Membrane Permeable-Phenotype (%) [7]: 6%
- Population Mitochondria Different-Phenotype (%) [7]: 2%
- Population Mitotic Cells (%) [7]: 26%
- Population Normal (%) [7]: 86%
- Population Tubulin-Different-Phenotype (%) [7]: 1%
- Total Cell Count [7]: 188
- Population Apoptotic (%) [8]: 42%
- Population Fragmented Nuclei (%) [8]: 38%
- Population Healthy Nuclei (%) [8]: 51%
- Population Hoechst High Intensity Objects (%) [8]: 22%
- Population Membrane Permeable-Phenotype (%) [8]: 10%
- Population Mitochondria Different-Phenotype (%) [8]: 15%
- Population Mitotic Cells (%) [8]: 57%
- Population Normal (%) [8]: 77%
- Population Pyknosed Nuclei (%) [8]: 9%
- Population Tubulin-Different-Phenotype (%) [8]: 5%
- Total Cell Count [8]: 99

Reference: ChEMBL document CHEMBL4689842, “EUbOPEN Chemogenomics Library wave 1” (2021)
